MIC and No. of mice data for four molecules are collected here from ChEMBL document CHEMBL1126604, “Synthesis and antiviral activity of 5-thien-2-yl-2'-deoxyuridine analogues” (1993).

Structures are written as SMILES. In brackets after ≈: the same amount, converted by molar mass.

What all share (assay type): functional
The test system of assay [1] is Human alphaherpesvirus 3. The assay is described as follows: Minimum inhibitory concentration required to reduce Varicella-Zoster virus (VZV (Oka)) virus-induced cytopathicity by 50%. For orientation: Protection from cytopathic effect is a common read-out in antiviral testing.
Assay [2] deals with Human alphaherpesvirus 1. The assay is described as follows: Minimum inhibitory concentration required to reduce thymidine kinase deficient-HSV-1 (VMW 1837) virus-induced cytopathicity by 50%.
In assay [3] the test system is Human alphaherpesvirus 1. The assay is described as follows: Minimum inhibitory concentration required to reduce thymidine kinase deficient-HSV-1 (B2006) virus-induced cytopathicity by 50%.
Assay [4] concerns Human alphaherpesvirus 3. The assay is described as follows: Minimum inhibitory concentration required to reduce TK-VZV (07-1) virus-induced cytopathicity by 50%.
In assay [5] the test system is Cytomegalovirus. The assay is described as follows: Minimum inhibitory concentration required to reduce cytomegalo virus (CMV (AD-169)) virus-induced cytopathicity by 50%. The conditions noted are these: Human betaherpesvirus 5.
Assay [6] relates to Vesicular stomatitis virus. The assay is described as follows: Minimum inhibitory concentration required to reduce VSV virus-induced cytopathicity by 50%.
Assay [7] has as its system Human alphaherpesvirus 3. The assay is described as follows: Minimum inhibitory concentration required to reduce TK-VZV (YS/R) virus-induced cytopathicity by 50%.
For assay [8], the system named is Human alphaherpesvirus 2. The assay is described as follows: Minimum inhibitory concentration required to reduce herpes simplex virus-2 (HSV-2 (G)) virus-induced cytopathicity by 50%.
Assay [9] relates to Cytomegalovirus. The assay is described as follows: Minimum inhibitory concentration required to reduce cytomegalo virus (CMV (Davis)) virus-induced cytopathicity by 50%. The conditions noted are these: Human betaherpesvirus 5.
The subject of assay [10] is Cell line. The assay is described as follows: (§1) Minimum inhibitory concentration required to reduce virus-induced cell growth by 50%. The conditions noted are these: Homo sapiens. The method in brief: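 Cytotoxicity was measured as inhibition of cell growth in E6SM or HEL cells seeded in 96-well plates.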
Assay [11] has as its system Cell line. The assay is described as follows: Minimum concentration required to cause a microscopically detectable alteration of human cells morphology. The method in brief:
(§2)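 Cytotoxicity read as the minimum concentration causing a microscopically detectable alteration of normal cell morphology. Cells were human embryonic skin-muscle (E6SM) or human embryonic lung (HEL), seeded in 96-well plates.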

For assay [12], the system named is Human alphaherpesvirus 1. The assay is described as follows: Minimum inhibitory concentration required to reduce herpes simplex virus-1 (HSV-1 (KOS)) virus-induced cytopathicity by 50%.
For assay [13], the system named is Vaccinia virus. The assay is described as follows: Minimum inhibitory concentration required to reduce vaccinia virus (VV) virus-induced cytopathicity by 50%. The conditions noted are these: Orthopoxvirus vaccinia.
Assay [14] deals with Human alphaherpesvirus 2. The assay is described as follows: Minimum inhibitory concentration required to reduce herpes simplex virus-2 (HSV-2 (196)) virus-induced cytopathicity by 50%.
Assay [15] relates to Human alphaherpesvirus 2. The assay is described as follows: Minimum inhibitory concentration required to reduce herpes simplex virus-2 (HSV-2 (Lyons)) virus-induced cytopathicity by 50%.
In assay [16] the test system is Human alphaherpesvirus 1. The assay is described as follows: Minimum inhibitory concentration required to reduce herpes simplex virus-1 (HSV-1 (McIntyre)) virus-induced cytopathicity by 50%.
In assay [17] the test system is Human alphaherpesvirus 1. The assay is described as follows: Minimum inhibitory concentration required to reduce herpes simplex virus-1 (HSV-1 (F)) virus-induced cytopathicity by 50%.
Assay [18] is described as follows: as §1. The conditions noted are these: Homo sapiens.
Assay [19] relates to Cell line. The assay is described as follows: Minimum concentration required to cause a microscopically detectable alteration of cell morphology. The conditions noted are these: Homo sapiens. The method in brief: as §2
Assay [20] deals with Human alphaherpesvirus 1. The assay is described as follows: Minimum inhibitory concentration required to reduce TK-HSV-1 (B2006) virus-induced cytopathicity by 50%.
The test system of assay [21] is Mus musculus. The assay is described as follows: Survival of mice after intraperitoneal infection with HSV-1 (KOS) and oral administration of 100 mg/kg at day 6. The essentials: (§3)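 Mice were infected intraperitoneally with HSV-1 (KOS), 10 mice per group. Drug was given by oral gavage once daily for 5 days, starting on the day of infection, at 25, 100 or 250 mg/kg per day. Vehicle was a 90:10 suspension of Sirupus Simplex and propylene glycol; the placebo group got the same syrup. Surviving mice were counted over 20 days.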

The test system of assay [22] is Mus musculus. The assay is described as follows: Survival of mice after intraperitoneal infection with HSV-1 (KOS) and oral administration of 100 mg/kg at day 12. The essentials: as §3
The test system of assay [23] is Mus musculus. The assay is described as follows: Survival of mice after intraperitoneal infection with HSV-1 (KOS) and oral administration of 25 mg/kg at day 9. The method in brief:
as §3

Assay [24] concerns Mus musculus. The assay is described as follows: Survival of mice after intraperitoneal infection with HSV-1 (KOS) and oral administration of 100 mg/kg at day 3. The essentials: as §3
In assay [25] the test system is Mus musculus. The assay is described as follows: Survival of mice after intraperitoneal infection with HSV-1 (KOS) and oral administration of 250 mg/kg at day 20. The method in brief: as §3
Assay [26] concerns Mus musculus. The assay is described as follows: Survival of mice after intraperitoneal infection with HSV-1 (KOS) and oral administration of 250 mg/kg at day 6. The method in brief: as §3
Assay [27] relates to Mus musculus. The assay is described as follows: Survival of mice after intraperitoneal infection with HSV-1 (KOS) and oral administration of 25 mg/kg at day 6. The method in brief: as §3
Assay [28] relates to Mus musculus. The assay is described as follows: Survival of mice after intraperitoneal infection with HSV-1 (KOS) and oral administration of 250 mg/kg at day 0. The method in brief: as §3
Assay [29] has as its system Mus musculus. The assay is described as follows: Survival of mice after intraperitoneal infection with HSV-1 (KOS) and oral administration of 25 mg/kg at day 12. The essentials: as §3
In assay [30] the test system is Mus musculus. The assay is described as follows: Survival of mice after intraperitoneal infection with HSV-1 (KOS) and oral administration of 25 mg/kg at day 0. The method in brief:
as §3

Assay [31] relates to Mus musculus. The assay is described as follows: Survival of mice after intraperitoneal infection with HSV-1 (KOS) and oral administration of 250 mg/kg at day 12. The essentials:
as §3

Assay [32] relates to Mus musculus. The assay is described as follows: Survival of mice after intraperitoneal infection with HSV-1 (KOS) and oral administration of 100 mg/kg at day 0. The essentials:
as §3

In assay [33] the test system is Mus musculus. The assay is described as follows: Survival of mice after intraperitoneal infection with HSV-1 (KOS) and oral administration of 250 mg/kg at day 9. The essentials:
as §3

For assay [34], the system named is Mus musculus. The assay is described as follows: Survival of mice after intraperitoneal infection with HSV-1 (KOS) and oral administration of 100 mg/kg at day 20. The method in brief: as §3
The subject of assay [35] is Mus musculus. The assay is described as follows: Survival of mice after intraperitoneal infection with HSV-1 (KOS) and oral administration of 25 mg/kg at day 20. The method in brief: as §3
Assay [36] deals with Mus musculus. The assay is described as follows: Survival of mice after intraperitoneal infection with HSV-1 (KOS) and oral administration of 25 mg/kg at day 3. The essentials: as §3
Assay [37] concerns Mus musculus. The assay is described as follows: Survival of mice after intraperitoneal infection with HSV-1 (KOS) and oral administration of 250 mg/kg at day 3. The method in brief:
as §3

Assay [38] relates to Mus musculus. The assay is described as follows: Survival of mice after intraperitoneal infection with HSV-1 (KOS) and oral administration of 100 mg/kg at day 9. The essentials:
as §3

As for `O=c1[nH]c(=O)n([C@H]2C[C@H](O)[C@@H](CO)O2)cc1-c1ccc([N+](=O)[O-])s1`, the MIC in [1] is 7 µg/mL (≈ 19.7 µM); in assay [2], 150 µg/mL (≈ 422 µM); in assay [3], > 200 µg/mL; in assay [4], 40 µg/mL (≈ 113 µM); in assay [5] it was > 40 µg/mL; in assay [6], > 200 µg/mL. Further, the MIC in [7] was > 40 µg/mL; in assay [8] it was 150 µg/mL (≈ 422 µM); in [9], > 40 µg/mL; in [10], > 50 µg/mL; in [11], > 200 µg/mL; in [12] it was 2 µg/mL (≈ 5.63 µM). This molecule also displayed an MIC in assay [13] of 150 µg/mL (≈ 422 µM).

`O=c1[nH]c(=O)n([C@H]2C[C@H](O)[C@@H](CO)O2)cc1-c1ccno1`: the MIC is 0.48 µg/mL (≈ 1.63 µM) in [1]; 300 µg/mL (≈ 1020 µM) in assay [14]; > 400 µg/mL in assay [2]; 300 µg/mL (≈ 1020 µM) in assay [3]; > 400 µg/mL in assay [15]; > 400 µg/mL in [6]. Further, the MIC in [7] is 10 µg/mL (≈ 33.9 µM); in assay [16], 2 µg/mL (≈ 6.77 µM); in assay [8], 300 µg/mL (≈ 1020 µM); in assay [10] it was > 50 µg/mL; in assay [11], 20 µg/mL (≈ 67.7 µM); in [12], 20 µg/mL (≈ 67.7 µM). The MIC is 20 µg/mL (≈ 67.7 µM) in [17] and > 400 µg/mL in [13].

Consider `C#Cc1ccc(-c2cn([C@H]3C[C@H](O)[C@@H](CO)O3)c(=O)[nH]c2=O)s1`, for which the MIC was 0.25 µg/mL (≈ 0.748 µM) in [1]; 14 µg/mL (≈ 41.9 µM) in assay [18]; > 200 µg/mL in [14]; > 200 µg/mL in [2]; 5 µg/mL (≈ 15 µM) in assay [4]; > 200 µg/mL in assay [15]. For the same molecule, the MIC in assay [5] is > 10 µg/mL; in assay [6], > 200 µg/mL; in assay [7] it was 17 µg/mL (≈ 50.8 µM); in [16] it was 0.2 µg/mL (≈ 0.598 µM); in assay [8] it was > 200 µg/mL; in [19], 400 µg/mL (≈ 1200 µM). The MIC in [20] was > 200 µg/mL; in assay [9], > 10 µg/mL; in assay [12], 0.4 µg/mL (≈ 1.2 µM); in assay [17] it was 0.2 µg/mL (≈ 0.598 µM); in [13], > 200 µg/mL.

For `O=c1[nH]c(=O)n(C2O[C@H](CO)[C@@H](O)[C@@H]2O)cc1-c1ccc(Br)s1` (some centres undefined), the No. of mice is reported as 8 in assay [21]; 1 in assay [22]; 2 in assay [23]; 10 in assay [24]; 5 in assay [25]; 8 in assay [26]. Besides, the No. of mice in [27] was 10; in assay [28] it was 10; in [29] it was 2; in [30], 10; in assay [31] it was 5; in [32] it was 10. The No. of mice in assay [33] came to 5; in [34], 1; in assay [35] it was 2; in assay [36], 10; in [37] it was 10; in assay [38], 1. The MIC in assay [1] is 0.05 µg/mL (≈ 0.123 µM); in assay [18], > 50 µg/mL; in assay [14], 70 µg/mL (≈ 173 µM); in [2] it was > 100 µg/mL; in [3], > 100 µg/mL; in [4] it was 40 µg/mL (≈ 98.7 µM). For the same molecule, the MIC in assay [15] is 20 µg/mL (≈ 49.4 µM); in assay [5], 30 µg/mL (≈ 74 µM); in [6], > 100 µg/mL; in [7], 40 µg/mL (≈ 98.7 µM); in [16], 0.02 µg/mL (≈ 0.0494 µM); in assay [8], 70 µg/mL (≈ 173 µM). Further, the MIC was > 40 µg/mL in assay [19]; 35 µg/mL (≈ 86.4 µM) in assay [9]; 0.08 µg/mL (≈ 0.197 µM) in [12]; 0.07 µg/mL (≈ 0.173 µM) in [17]; 20 µg/mL (≈ 49.4 µM) in assay [13].
